Data from PMC5253108 (European journal of medicinal chemistry, 2016).
Where two headings read alike, the source gives them in different places.

What was measured:
[1] = test system: BEAS2B lung epithelial cells; assay: In vitro cytotoxicity, Cell-Titer Glo viability, BEAS2B; assay type: cell-based; details: 48 hours
airway smooth muscle = details: cited from earlier work
[2] = In vitro liver microsomal stability; assay type: in vitro ADME; details: liver microsomes
[3] = test system: murine house dust mite model of asthma; details: cited from earlier work
rats = assay: Sensorimotor impairment in rats; assay type: in vivo, rat; details: 15 mg/kg, unpublished results
mice = details: aerosol delivery in mice; cited from earlier work
HEK293 kidney cells = assay type: cell-based; details: 48 hours, Cell-Titer Glo
HepG2 liver cells = assay: In vitro cytotoxicity, Cell-Titer Glo viability, HepG2; assay type: cell-based; details: 48 hours
[4] = test system: guinea pig tracheal rings; details: cited from earlier work
Swiss Webster mice [5] = details: published previously; cited from earlier work
[6] = mouse, cited from earlier work
[7] = In vitro liver microsomal stability; assay type: in vitro ADME, mouse; details: mouse liver microsomes, 1 h
[8] = test system: ovalbumin (S/C) BALB/c mice; details: given repeatedly over five days; listed as ethyl ester of XHE-III-74; cited from earlier work
[9] = test system: ovalbumin (S/C) BALB/c mice; assay type: in vivo, mouse; details: 40 mg/kg i.p. for 5 days, 12.5 mg/ml methacholine challenge, p<0.05
Method in brief: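 BALB/c mice were sensitized by ovalbumin injections (2 mg/kg/d in 2 mg alum, days 0, 7, 14) and challenged intranasally with ovalbumin (1.6 mg/kg/d, days 23–27); controls were saline-challenged. Test compound was given i.p. twice daily during the challenge period. Conscious mice had non-invasive sRaw measured after 1 min aerosolized PBS or methacholine (1.56–12.5 mg/mL), averaged over 3 min. Analysis used two-way repeated-measures ANOVA with Bonferroni post-test.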

Swiss Webster mice [10] = assay: Rotarod assay of sensorimotor coordination in mice; details: 40 mg/kg i.p., Swiss Webster mice, 10, 30 and 60 min
[11] = test system: guinea pig tracheal rings; details: 50 µM compound, substance P contracted rings
α4β3γ2 GABAAR = α4β3γ2 GABAAR (Homo sapiens, UniProt P18507+P48169); assay: GABA induced current potentiation, α4β3γ2 GABAAR; assay type: biochemical; details: 1 µM compound, GABA EC20 concentration
Chain of α4β3γ2 GABAAR (P48169 36-554): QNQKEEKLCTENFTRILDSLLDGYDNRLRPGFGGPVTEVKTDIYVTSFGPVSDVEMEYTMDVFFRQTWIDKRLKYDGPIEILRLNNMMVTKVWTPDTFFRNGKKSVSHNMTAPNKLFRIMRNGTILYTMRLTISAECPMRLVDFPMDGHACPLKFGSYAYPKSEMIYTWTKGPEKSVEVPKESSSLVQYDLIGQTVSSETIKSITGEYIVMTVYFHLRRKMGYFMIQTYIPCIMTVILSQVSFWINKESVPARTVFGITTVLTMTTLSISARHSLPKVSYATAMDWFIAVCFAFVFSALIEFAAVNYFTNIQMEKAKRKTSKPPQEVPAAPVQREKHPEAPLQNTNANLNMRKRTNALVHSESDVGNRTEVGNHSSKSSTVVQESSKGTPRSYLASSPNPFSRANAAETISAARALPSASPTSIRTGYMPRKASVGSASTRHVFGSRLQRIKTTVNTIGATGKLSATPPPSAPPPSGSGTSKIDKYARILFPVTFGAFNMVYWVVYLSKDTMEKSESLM
Chain of α4β3γ2 GABAAR (P28472 26-473 partner): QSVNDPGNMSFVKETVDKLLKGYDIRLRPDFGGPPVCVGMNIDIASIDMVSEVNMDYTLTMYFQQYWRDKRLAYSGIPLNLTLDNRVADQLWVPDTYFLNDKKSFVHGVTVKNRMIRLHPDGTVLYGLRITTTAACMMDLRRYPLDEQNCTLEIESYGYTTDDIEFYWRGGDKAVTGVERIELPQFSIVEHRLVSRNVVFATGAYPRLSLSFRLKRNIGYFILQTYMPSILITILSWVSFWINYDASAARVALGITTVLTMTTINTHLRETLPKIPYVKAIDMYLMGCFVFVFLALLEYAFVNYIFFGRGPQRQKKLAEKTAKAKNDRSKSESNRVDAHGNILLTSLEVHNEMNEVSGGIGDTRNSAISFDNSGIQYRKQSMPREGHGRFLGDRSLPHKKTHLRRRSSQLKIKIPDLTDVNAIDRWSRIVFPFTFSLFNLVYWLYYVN
Chain of α4β3γ2 GABAAR (P18507 40-475): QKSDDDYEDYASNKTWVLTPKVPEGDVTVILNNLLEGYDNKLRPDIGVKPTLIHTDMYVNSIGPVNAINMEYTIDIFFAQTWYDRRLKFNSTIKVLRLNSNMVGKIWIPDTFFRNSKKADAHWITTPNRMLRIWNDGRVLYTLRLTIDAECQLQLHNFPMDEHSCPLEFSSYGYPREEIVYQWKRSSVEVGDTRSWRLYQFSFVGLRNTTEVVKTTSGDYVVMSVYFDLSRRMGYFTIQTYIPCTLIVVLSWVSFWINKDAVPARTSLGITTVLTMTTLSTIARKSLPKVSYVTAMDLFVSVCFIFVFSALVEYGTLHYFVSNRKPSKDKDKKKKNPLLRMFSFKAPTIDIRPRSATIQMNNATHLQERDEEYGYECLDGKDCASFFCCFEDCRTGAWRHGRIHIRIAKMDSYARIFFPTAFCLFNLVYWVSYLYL

[12] = Pharmacokinetic study in mice; assay type: in vivo, mouse; details: mouse

| Structure (SMILES) | Toxicity in BEAS 2B (Lung) LD50 [1] [µM] | relaxation of pre-contracted airway smooth muscle (airway smooth muscle) | stability in the presence of human liver microsomes [2] | airway resistance in murine house dust mite model [3] | sensorimotor impairment in rats (rats) | airway hyperresponsiveness after aerosol delivery (mice) | Toxicity in HEK293 (Kidney) LD50 (HEK293 kidney cells) [µM] | Toxicity in HEPG2 (Liver) LD50 (HepG2 liver cells) [µM] | airway muscle constriction caused by substance P [4] | sensorimotor impairment on rotarod (Swiss Webster mice [5]) | AUC for lung exposure ([6]; same dose as 16, lung) [ng·min/mL] | t1/2 ([6]; same dose as 16) [min] | loss at 1 h in mouse liver microsomes [7] | airway hyperresponsiveness in ovalbumin S/C asthma model [8] | specific airway resistance (sRAW) vs vehicle, 5 day treatment [9] | sensorimotor impairment on rotarod (Swiss Webster mice [10]) | time to airway smooth muscle relaxation effect [11] [min] | potentiation of GABA induced current, α4β3γ2 GABAAR (α4β3γ2 GABAAR) [%] | blood brain barrier penetration ([12]; 5 mg/kg i.p.) | AUC ([12]; lung, ip, 5 mg/kg) [ng·h/mL] |
| --- | --- | --- | --- | --- | --- | --- | --- | --- | --- | --- | --- | --- | --- | --- | --- | --- | --- | --- | --- | --- |
| COc1ccc2c(c1)C(=O)N1CCC[C@H]1c1c(C(=O)OC(C)(C)C)ncn1-2 [Compound 7, (S)-tert-Butyl-7-methoxy-9-oxo-11,12,13,13a-tetrahydro-9H-benzo[e]imidazo[5,1-c]pyrrolo[1,2-a][1,4]diazepine-1-carboxylate] | >200 | relaxed pre-contracted airway smooth muscle | stable | reduced airway resistance | induced sensorimotor impairment | reduces airway hyperresponsiveness | >100 | >400 | significantly reduced airway muscle constriction |  |  |  |  |  |  |  |  |  |  |  |
| CCOC(=O)c1ncn2c1[C@@H]1CCCN1C(=O)c1cc(OC)ccc1-2 [Compound 5] | >400 |  |  |  |  |  | >400 | >400 | significantly reduced airway muscle constriction | weakly induced sensorimotor impairment | 4516 | 16.3 | less than 20% | reduced airway hyperresponsiveness |  |  |  |  |  |  |
| COc1ccc2c(c1)C(=O)N1CCC[C@H]1c1c(C(=O)N(C)C)ncn1-2 [Compound 16] | >400 |  |  |  |  |  | >400 | >400 |  |  |  |  | less than 20% |  | significant reduction in sRAW | did not induce sensorimotor impairment | ≤ 15 | 319 | did penetrate the blood brain barrier | 12.7 |
